This is a sample that favours compounds with a hit; in the whole collection about 1.8% have one here.
Rin1 Abl inh: blocks binding of human Rin1 to Abl. P00519+Q13671. TR-FRET Rin1/Abl binding, biochemical. inhibition, % at 7.35 µM. hit rate 0.4% among 360,000. AID 588664; in the data active means inhibition above about 5%, passing the limit was not always enough
PG9 binder: binds the HIV-1 gp120 antibody PG9. TR-FRET gp120-PG9 antibody binding. inhibition, % at 6.7 µM. hit rate 0.43% among 360,000; in the data active means inhibition above about 8.5%
NR1D1 modulator: modulates human Rev-erb alpha binding to DNA; P20393; Rev-erbα–FITC-DNA binding, fluorescence polarization, 90 min; activity, % at 10 µM; hit rate 0.79% among 370,000; AID 1259318;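 active means activity above about 14%, limit read from the data; passing the limit was not always enough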;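 further: 0% = DMSO wells with 35 nM protein and 100% = DMSO wells with 750 nM protein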
Target sequence (P20393 whole entry, looked up): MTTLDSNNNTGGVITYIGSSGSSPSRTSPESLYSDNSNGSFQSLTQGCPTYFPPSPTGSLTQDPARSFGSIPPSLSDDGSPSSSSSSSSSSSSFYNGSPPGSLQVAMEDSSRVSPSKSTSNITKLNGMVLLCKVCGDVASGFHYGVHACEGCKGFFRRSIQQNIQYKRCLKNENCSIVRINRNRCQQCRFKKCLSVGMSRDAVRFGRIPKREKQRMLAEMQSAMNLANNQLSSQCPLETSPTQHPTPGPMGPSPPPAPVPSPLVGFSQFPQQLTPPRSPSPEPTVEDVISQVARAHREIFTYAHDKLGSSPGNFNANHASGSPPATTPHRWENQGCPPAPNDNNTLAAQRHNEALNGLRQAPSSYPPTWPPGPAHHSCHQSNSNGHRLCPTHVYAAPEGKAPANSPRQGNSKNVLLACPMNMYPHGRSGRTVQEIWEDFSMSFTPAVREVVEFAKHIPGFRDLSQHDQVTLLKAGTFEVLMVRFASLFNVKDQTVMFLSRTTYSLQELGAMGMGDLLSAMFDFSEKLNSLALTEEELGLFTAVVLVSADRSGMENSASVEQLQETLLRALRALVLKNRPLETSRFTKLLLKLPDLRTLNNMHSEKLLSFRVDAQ
Tb MetRS inh: blocks T. brucei methionyl-tRNA synthetase activity; purified T. brucei MetRS, ATP depletion, Kinase-Glo luminescence; inhibition, % at 11.9 µM; hit rate 0.4% among 360,000;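 active means inhibition above a per-plate cutoff of the control wells' mean inhibition plus 3 SD, cut at about 5.5% in these data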;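 further: 0% = DMSO wells median and 100% = median of wells with control inhibitor compound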
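Measured by: Kinase-Glo luciferase luminescence reporting remaining unconsumed ATP. Material: purified T. brucei MetRS enzyme. Doses: 11.9 µM compound single dose, 0.9% DMSO. Medium: HEPES buffer containing pyrophosphatase, BSA, spermine, DTT. Times: 15 min preincubation, 2 h reaction, all 25 °C. Reagent: methionine, ATP and bulk E. coli tRNA.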
Rev-erbA confirm: confirmation of modulators of human Rev-erb alpha DNA binding | shares compounds with NR1D1 modulator | AID 1259319 | Rev-erb alpha FITC-DNA binding, fluorescence polarization, 90 min | hit rate 61% among 3,000 | activation, % at 25 µM;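 active means activation at or above a set limit, or at least 3 SD above the negative control mean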;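 further: 0% = 35 nM protein with DMSO and 100% = 750 nM protein high control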
RORg counter: counter-screen for Rev-erb alpha modulators: RORgamma DNA binding; shares compounds with NR1D1 modulator; purified RORgamma protein-FITC-DNA binding, fluorescence polarization; IC50, µM; hit rate 8% among 910; AID 1259320;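 active means Compounds whose fitted half-maximal concentration for disrupting protein-DNA binding is below 10 micromolar; the record names Rev-erb in its text, so the target is in doubt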
* = called active by the depositor.

Screening CC(=O)c1ccc(NC(=O)COC(=O)c2ccccc2Sc2ccccc2C#N)cc1 returned Rin1 Abl inh -5, PG9 binder -2, NR1D1 modulator 55*, Tb MetRS inh -1, Rev-erbA confirm 31* and RORg counter >40.
C[C@@H]1CN([C@@H](C)CO)C(=O)c2cc(NS(=O)(=O)c3ccc(Cl)cc3)ccc2O[C@H]1CN(C)Cc1ccncc1 was read as Rin1 Abl inh 2, PG9 binder -3, NR1D1 modulator -2 and Tb MetRS inh 0.
For O=S(=O)(c1ccc(F)cc1)N1CCN(c2ccc(F)cc2)CC1 the results were Rin1 Abl inh -2, PG9 binder 0, NR1D1 modulator 0 and Tb MetRS inh -1.
For COc1ccc(C2C(C#N)=C(C)NC3=C2C(=O)c2ccccc23)cc1 (configuration not stated) the results were Rin1 Abl inh 4, PG9 binder -1, NR1D1 modulator 81*, Tb MetRS inh 0, Rev-erbA confirm 54* and RORg counter >40.
`CC(C)CC[n+]1ccn(-c2nc3ccccc3nc2[N-]S(=O)(=O)c2ccccc2)c1` gave Rin1 Abl inh 0, PG9 binder 0, NR1D1 modulator -4 and Tb MetRS inh 0.
O=c1c(Cc2c(F)cccc2Cl)c(O)ccn1CCCn1ccnc1 was read as Rin1 Abl inh 1, PG9 binder -1, NR1D1 modulator -6 and Tb MetRS inh 0.
Screening CCCCN(C(=O)c1ccco1)c1nnc(-c2cc(OC)c(OC)c(OC)c2)s1 returned Rin1 Abl inh 3, PG9 binder -2, NR1D1 modulator 99*, Tb MetRS inh 0 and Rev-erbA confirm 15.
`CCC(=O)N(C)C[C@@H]1[C@H](c2ccc(C3=CCCCC3)cc2)[C@H](CO)N1C(=O)CC` gave NR1D1 modulator 4.
Screening O=C(Cn1cc([N+](=O)[O-])ccc1=O)N1CCCc2ccccc21 returned Rin1 Abl inh 1, PG9 binder 0, NR1D1 modulator -3 and Tb MetRS inh -1.
For C=Cn1cc(CNC[C@H]2O[C@@H](n3cnc4c(=O)[nH]c(N)nc43)[C@H](O)[C@@H]2O)c(C)n1 the results were Rin1 Abl inh 0, PG9 binder -1, NR1D1 modulator -2 and Tb MetRS inh 0.
CCc1ccc(NC(=O)CCc2nc3sc4c(c3c(=O)[nH]2)CCCC4)cc1 was read as Rin1 Abl inh -4, PG9 binder 7, NR1D1 modulator 19*, Tb MetRS inh 0 and Rev-erbA confirm 7.
For O=C(CCc1nc2sc3c(c2c(=O)[nH]1)CCCC3)NCCc1ccc(Cl)cc1 the results were Rin1 Abl inh -12, PG9 binder 5, NR1D1 modulator 21*, Tb MetRS inh 0 and Rev-erbA confirm 7.
`CC(C(=O)Nc1ccc(S(=O)(=O)N2CCCC2)cc1)N1CCCC(C(N)=O)C1` (configuration not stated) gave Rin1 Abl inh 5, PG9 binder 4, NR1D1 modulator 5 and Tb MetRS inh 0.
COc1ccc(Oc2c(Br)cnn(Cc3cccc4ccccc34)c2=O)cc1 was read as NR1D1 modulator 5.
Screening CCOc1ccc(NC(=O)Cn2cc(C(=O)CC)c3ccccc32)cc1 returned Rin1 Abl inh 1 and Tb MetRS inh 0.
Screening COc1ccc(Cn2ccc3ccc(-c4ccc5ccn(C(=O)c6ccccc6)c5c4)cc32)cc1 returned NR1D1 modulator -15.
`O=c1[nH]c(-c2ccccc2F)nc2c1sc(=S)n2Cc1ccccc1` gave Rin1 Abl inh -1, PG9 binder -3, NR1D1 modulator 24*, Tb MetRS inh -1 and Rev-erbA confirm 2.
`COc1cc(O)c(C(CC(=O)N2CCCC(C)C2)c2ccccc2)c(OC)c1` (configuration not stated) gave NR1D1 modulator 1.
`CCOC(=O)c1c(-c2cccs2)csc1NC(=O)c1ccncc1` gave Rin1 Abl inh -5, PG9 binder -3, NR1D1 modulator 29*, Tb MetRS inh -1 and Rev-erbA confirm 28*.
`Clc1ccc(Oc2ncnc3oc(-c4ccccc4)cc23)cc1` gave Rin1 Abl inh -5, PG9 binder 2, NR1D1 modulator 37*, Tb MetRS inh -2 and Rev-erbA confirm 18*.
